This note sets out measurements from ChEMBL document CHEMBL2150936, “Anticancer activity of small amphipathic β²,²-amino acid derivatives” (Eur J Med Chem, 2012).

Experiment [1] deals with Ramos. In words: Cytotoxicity against human Ramos cells after 4 hrs by MTT assay. In kind it is functional, cell-based. In short, it runs like this: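 Ramos Burkitt's lymphoma cells, kept in suspension in RPMI 1640 with 10% FBS, were seeded at 4 × 10^5 cells/ml in serum-free RPMI 1640. Compounds in RPMI-1640 were added immediately, then 4 h at 37 °C, 5% CO2. MTT was added for a further 2 h, formazan dissolved in acidic isopropanol (0.04 N HCl), and A590 read. Survival was calculated against untreated medium control; 1% Triton X-100 served as positive control.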
For orientation: Tetrazolium dyes change colour on reduction, which living cells bring about.

Experiment [2] is described as follows: Hemolytic activity in human RBC assessed as hemoglobin release. The format is ADME, cell-based, Erythrocyte. In a few lines: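 Heparinized human blood was washed three times in PBS pre-warmed to 37 °C to remove plasma. Compounds were dissolved in PBS and mixed with the RBCs to a final 1% v/v erythrocytes. Samples were incubated for 1 h at 37 °C with agitation, then centrifuged. Hemoglobin release was read at 405 nm, relative to 0.1% v/v Triton X-100 (positive control) and PBS (negative control).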

The subject of a further experiment is MRC5. In words: Cytotoxicity against human MRC5 cells after 4 hrs by MTT assay. In kind it is cell-based. The conditions noted are these: MRC5, 4 h. In a few lines: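 MRC-5 embryonic lung fibroblast monolayers in MEM with 10% FBS were seeded at 1 × 10^5 cells/ml, grown overnight, then medium was replaced with compound solution. Exposure was 4 h at 37 °C, 5% CO2, then MTT for 2 h. Formazan was dissolved in acidic isopropanol (0.04 N HCl) and absorbance read at 590 nm. Background-corrected viability was taken relative to medium-only control, with Triton X-100 as positive control.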

The subject of experiment [3] is Ramos. In words: Selectivity index, ratio of EC50 for human MRC5 cells to IC50 for human Ramos cells. In kind it is functional. In a few lines: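 Ramos cells were seeded at 4 × 10^5 cells/ml in serum-free RPMI-1640, and compounds in RPMI-1640 were added at once. MRC-5 fibroblasts were seeded at 1 × 10^5 cells/ml in MEM with 10% FBS, grown overnight, and the medium was then replaced with compound. Both were incubated 4 h at 37 °C, 5% CO2, then given MTT for 2 h. Formazan was dissolved in acidic isopropanol and read at 590 nm. Survival was expressed relative to the untreated medium control. SI = MRC-5 EC50 / Ramos IC50.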

Experiment [4] deals with Ramos. In words: Selectivity index, ratio of EC50 for human RBC to IC50 for human Ramos cells. In kind it is functional. In a few lines:
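Ramos IC50 came from a 4 h MTT assay: cells at 4 × 10^5 cells/ml in serum-free RPMI-1640, compounds added at once, 37 °C, 2 h MTT, read at 590 nm. RBC EC50 came from hemoglobin release at 405 nm: 1% v/v washed human erythrocytes in PBS, 1 h at 37 °C, Triton X-100 reference. SI = RBC EC50 / Ramos IC50.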

Setting [5] is: Homo sapiens, Erythrocyte, read-out: EC50.

A word on the IC50: it is the concentration that gives 50% inhibition. The EC50 is the concentration giving half of the maximal effect. As for `CC(C)(C)c1ccc(CC(CNC(=N)N)(Cc2ccc(C(C)(C)C)cc2)C(=O)NCCCNC(=N)N)cc1`, half-maximal inhibition in the experiment with Ramos [1] (IC50) required 63 µM. Also, the values for the EC50 entry (in experiment [2] (erythrocyte); in the experiment with MRC5) were “ND(Insoluble)” and 64 µM, respectively. Besides, the “Selectivity Index” value in the experiment with Ramos [3] was determined as 1.

`N=C(N)NCCCNC(=O)C(CNC(=N)N)(Cc1ccc2ccccc2c1)Cc1ccc2ccccc2c1` gave an IC50 in the experiment on Ramos [1] of 79 µM. Besides, the EC50 result in experiment [2] (erythrocyte) was “ND(Insoluble)”; in the experiment with MRC5, 760 µM. Further, the “Selectivity Index” value with Ramos [3] came out at 9.6.

Take `CN1CCN(C(=O)C(CN)(Cc2ccc3ccccc3c2)Cc2ccc3ccccc3c2)CC1`: half-maximal inhibition with Ramos [1] (IC50) required 14 µM. The EC50 with MRC5 was found to be 41 µM. The “Selectivity Index” value with Ramos [4] was 22; with Ramos [3], 2.9.

Turning to `CN(C)CCOC(=O)C(CN)(Cc1ccc2ccccc2c1)Cc1ccc2ccccc2c1`, the IC50 with Ramos [1] worked out at 3.1 µM. The concentration for a half-maximal effect (EC50) turned out to be 458 µM in experiment [2] (setting [5]) and 12.7 µM with MRC5. Also, the “Selectivity Index” value in the experiment with Ramos [4] turned out to be 148; in the experiment with Ramos [3] it was 4.1.

The compound `CN(C)CCOC(=O)C(CN)(Cc1ccc(C(F)(F)F)cc1)Cc1ccc(C(F)(F)F)cc1` yielded an IC50 in the experiment on Ramos [1] of 2.3 µM. Moreover, the values for the EC50 (in experiment [2] (setting [5]); in the experiment with MRC5) were 437 µM and 8.2 µM, respectively. The entries for the “Selectivity Index” value with Ramos [4] and in the experiment on Ramos [3] were 190 and 3.6, respectively.

In turn, `CN1CCN(C(=O)C(CN)(Cc2ccc(C(F)(F)F)cc2)Cc2ccc(C(F)(F)F)cc2)CC1` yielded an IC50 in the experiment on Ramos [1] of 27 µM. In addition, the EC50 in experiment [2] (setting [5]) amounted to 526 µM; with MRC5, 182 µM. Further, the “Selectivity Index” value with Ramos [4] turned out to be 19.6; in the experiment on Ramos [3], 6.7.

Consider `CN(C)CCNC(=O)C(CN)(Cc1ccc2ccccc2c1)Cc1ccc2ccccc2c1`, for which, in the experiment with Ramos [1], the IC50 amounted to 6.6 µM. Further, the EC50 in experiment [2] (setting [5]) worked out at 217 µM; in the experiment with MRC5, 4.9 µM. For the same compound, the “Selectivity Index” value in the experiment with Ramos [4] is 33; with Ramos [3], 0.7.

Consider `CC(C)(C)c1ccc(CC(CN)(Cc2ccc(C(C)(C)C)cc2)C(=O)NCCCN)cc1`, for which, in the experiment on Ramos [1], the IC50 is 14.4 µM. In addition, the EC50 in experiment [2] (setting [5]) stood at 254 µM; in the experiment with MRC5 it was 35 µM. Besides, the “Selectivity Index” value in the experiment on Ramos [4] turned out to be 17.6; in the experiment with Ramos [3], 2.4.

In turn, `CC(C)(C)c1ccc(CC(CN)(Cc2ccc(C(C)(C)C)cc2)C(=O)NCCN)cc1` had a half-maximal inhibitory concentration (IC50) in the experiment on Ramos [1] of 10.6 µM. The figures for the EC50 (in experiment [2] (setting [5]); in the experiment on MRC5) were 18 µM and 6.1 µM, respectively. Further, the “Selectivity Index” value in the experiment on Ramos [4] is listed as 1.7; with Ramos [3], 0.6.

Regarding `NCCNC(=O)C(CN)(Cc1ccc(C(F)(F)F)cc1)Cc1ccc(C(F)(F)F)cc1`, in the experiment on Ramos [1], the IC50 came to 7.1 µM. The compound further showed an EC50 in the experiment on MRC5 of 17.8 µM. For the same compound, the “Selectivity Index” value was 60 in the experiment with Ramos [4] and 2.5 in the experiment with Ramos [3].

The compound `CN(C)CCN1CCN(C(=O)C(CN)(Cc2ccc(C(F)(F)F)cc2)Cc2ccc(C(F)(F)F)cc2)CC1` had an IC50 in the experiment on Ramos [1] of 19 µM. The results for the EC50 (in experiment [2] (setting [5]); with MRC5) were 1120 µM and 69 µM, respectively. Moreover, the “Selectivity Index” value amounted to 58 with Ramos [4] and 3.6 in the experiment on Ramos [3].

`CN(C)CCNC(=O)C(CN)(Cc1ccc(C(C)(C)C)cc1)Cc1ccc(C(C)(C)C)cc1` had a half-inhibitory concentration (IC50) in the experiment on Ramos [1] of 28 µM. In addition, the EC50 with MRC5 is 49 µM. The “Selectivity Index” value in the experiment with Ramos [4] came out at 9.8; in the experiment with Ramos [3] it was 1.8.

In the case of `CN(C)CCOC(=O)C(CN)(Cc1ccc(C(C)(C)C)cc1)Cc1ccc(C(C)(C)C)cc1`, 31 µM corresponded to half-maximal inhibition in the experiment on Ramos [1] (IC50). The EC50 in experiment [2] (setting [5]) is 52 µM; in the experiment with MRC5, 90 µM. Moreover, the “Selectivity Index” value with Ramos [4] worked out at 1.7; in the experiment on Ramos [3], 2.9.

As to `NCCCNC(=O)C(CN)(Cc1ccc(C(F)(F)F)cc1)Cc1ccc(C(F)(F)F)cc1`, half-maximal inhibition in the experiment on Ramos [1] (IC50) was put at 11 µM. For the same compound, the EC50 in experiment [2] (setting [5]) was determined as 790 µM; in the experiment on MRC5, 30 µM. Also, the “Selectivity Index” value in the experiment with Ramos [4] amounted to 72; in the experiment on Ramos [3] it was 2.8.

`NCCCNC(=O)C(CN)(Cc1ccc2ccccc2c1)Cc1ccc2ccccc2c1` yielded an IC50 in the experiment on Ramos [1] of 4.3 µM. Further, the half-maximal effective concentration (EC50) is 447 µM in experiment [2] (setting [5]) and 6.6 µM in the experiment on MRC5. Also, the “Selectivity Index” value in the experiment with Ramos [4] turned out to be 104; in the experiment with Ramos [3], 1.5.

For `CN(C)CCNC(=O)C(CN)(Cc1ccc(C(F)(F)F)cc1)Cc1ccc(C(F)(F)F)cc1`, the IC50 in the experiment with Ramos [1] came out at 11.4 µM. The compound further registered an EC50 in the experiment with MRC5 of 47 µM. Further, the “Selectivity Index” value with Ramos [4] was determined as 41; in the experiment on Ramos [3], 4.1.

Compound `CC(C)(C)c1ccc(CC(CN)(Cc2ccc(C(C)(C)C)cc2)C(=O)N[C@@H](CCCNC(=N)N)C(N)=O)cc1` returned an IC50 in the experiment with Ramos [1] of 136 µM. For the same compound, the figures for the EC50 (in experiment [2] (setting [5]); in the experiment on MRC5) were above 654 µM and 158 µM, respectively. For the same compound, the results for the “Selectivity Index” value with Ramos [4] and in the experiment with Ramos [3] were above 4.8 and 1.2, respectively.

For the compound `CN(C)CCN1CCN(C(=O)C(CN)(Cc2ccc3ccccc3c2)Cc2ccc3ccccc3c2)CC1`, the half-inhibitory concentration (IC50) in the experiment with Ramos [1] was found to be 7.2 µM. Moreover, the values for the EC50 (in experiment [2] (setting [5]); in the experiment on MRC5) were 409 µM and 18.5 µM, respectively. The “Selectivity Index” value with Ramos [4] was 57; with Ramos [3], 2.6.

In the experiment on Ramos [1], `N=C(N)NCCCNC(=O)C(CNC(=N)N)(Cc1ccc(C(F)(F)F)cc1)Cc1ccc(C(F)(F)F)cc1` yielded an IC50 of 78 µM. Moreover, the concentration for a half-maximal effect (EC50) result in experiment [2] (erythrocyte) is “ND(Insoluble)”; with MRC5 it was 171 µM. The “Selectivity Index” value with Ramos [3] came to 2.2.

`CN(C)CCN1CCN(C(=O)C(CN)(Cc2ccc(C(C)(C)C)cc2)Cc2ccc(C(C)(C)C)cc2)CC1`: the IC50 in the experiment on Ramos [1] turned out to be 5.2 µM. For the same compound, the EC50 in experiment [2] (setting [5]) came to 337 µM; in the experiment with MRC5, 12 µM. Also, the “Selectivity Index” value in the experiment with Ramos [4] was determined as 65; in the experiment on Ramos [3], 2.3.

As to `N=C(N)NCCC[C@H](NC(=O)C(CN)(Cc1ccc2ccccc2c1)Cc1ccc2ccccc2c1)C(N)=O`, in the experiment on Ramos [1], the IC50 worked out at 107 µM. Besides, the EC50 in experiment [2] (setting [5]) stood at 425 µM; in the experiment with MRC5 it was 552 µM. The “Selectivity Index” value with Ramos [4] was 4; in the experiment with Ramos [3], 5.2.

`N=C(N)NCCC[C@H](NC(=O)C(CN)(Cc1ccc(C(F)(F)F)cc1)Cc1ccc(C(F)(F)F)cc1)C(N)=O`: in the experiment with Ramos [1], the 50% inhibitory concentration (IC50) was above 254 µM. For the same compound, the EC50 was 990 µM in experiment [2] (setting [5]) and above 634 µM in the experiment with MRC5.

In the experiment on Ramos [1], `CN1CCN(C(=O)C(CN)(Cc2ccc(C(C)(C)C)cc2)Cc2ccc(C(C)(C)C)cc2)CC1` came in with an IC50 of 6.1 µM. Also, the EC50 in experiment [2] (setting [5]) worked out at 349 µM; in the experiment with MRC5, 16.6 µM. For the same compound, the entries for the “Selectivity Index” value in the experiment on Ramos [4] and with Ramos [3] were 57 and 2.7, respectively.
